The values that follow come from article PMC3990230 (Journal of medicinal chemistry, 2010).

One experiment relates to IKK. Format: cell-based, Human. The settings on record: A549 cells, TNFα induced, Western blot. The gist of the method:
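A549 cells were pretreated with test compound at varying concentrations (4 hr), then stimulated with TNFα. Phosphorylation read-out: lysates taken at 7 min, probed anti-pS32-IκB, stripped and re-probed for total IκB. Stability read-out: TNFα 10 ng/ml for 20 min, total IκB only. NP-40 lysis (pH 7.4, phosphatase/protease inhibitors), 12.5% SDS-PAGE, nitrocellulose, 5% milk/TBS-T block, primary antibody ≥2 hr.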
In general terms: In western blotting, separated proteins are transferred to a membrane and probed.

The target in the next experiment is T1, recombinant IKKβ (Homo sapiens, UniProt O14920).
T1 sequence (O14920 1-756): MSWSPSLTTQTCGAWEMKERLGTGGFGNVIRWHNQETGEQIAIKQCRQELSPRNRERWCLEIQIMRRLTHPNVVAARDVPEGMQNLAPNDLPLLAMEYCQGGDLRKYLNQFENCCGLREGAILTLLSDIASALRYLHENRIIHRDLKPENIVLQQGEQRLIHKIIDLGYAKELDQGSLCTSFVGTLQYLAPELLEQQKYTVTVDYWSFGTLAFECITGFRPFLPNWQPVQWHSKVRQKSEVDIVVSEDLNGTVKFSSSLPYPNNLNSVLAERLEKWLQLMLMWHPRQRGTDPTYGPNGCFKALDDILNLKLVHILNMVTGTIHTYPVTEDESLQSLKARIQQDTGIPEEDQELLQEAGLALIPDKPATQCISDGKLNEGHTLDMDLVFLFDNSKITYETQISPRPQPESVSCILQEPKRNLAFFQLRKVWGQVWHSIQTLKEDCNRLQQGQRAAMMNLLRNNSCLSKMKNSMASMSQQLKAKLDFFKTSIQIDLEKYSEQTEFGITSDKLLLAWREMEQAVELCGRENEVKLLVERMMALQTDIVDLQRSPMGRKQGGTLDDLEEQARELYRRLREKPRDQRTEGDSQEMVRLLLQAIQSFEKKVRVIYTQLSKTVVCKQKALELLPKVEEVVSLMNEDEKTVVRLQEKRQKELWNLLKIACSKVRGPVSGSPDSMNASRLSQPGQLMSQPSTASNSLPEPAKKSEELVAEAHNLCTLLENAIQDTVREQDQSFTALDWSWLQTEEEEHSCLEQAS
Nature of the experiment: In vitro IKK assay: 32P incorporation into GST-IκB. Format: biochemical. Particulars: 30 min at 30°C. The gist of the method:
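Activated recombinant IKKβ (40 ng) in MOPS buffer (pH 7.0) preincubated with test compound for 30 min at room temperature. Mg-ATP mix (100 μM ATP), purified GST-IκBα (5 μg) and [γ-32P]ATP (0.5 μCi) added, then 30 min at 30°C. Reaction stopped by boiling in SDS sample buffer. Samples run on 12.5% SDS-PAGE with Coomassie staining. Read by autoradiography and scintillation counting of excised bands. Controls lacked enzyme or compound.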

The subject of another experiment is A549 cells. The experiment can be described thus: Clonogenic assay. The experiment is classed as cell-based, Human. The settings on record: 9 day incubation. The gist of the method:
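A549 cells seeded at 200 cells/well and incubated overnight, then exposed to test compound or DMSO vehicle. Medium and compound replaced every 3 days, for 9 days in total. Cells fixed in 10% TCA for 30 min at 4°C, water-washed, SRB-stained and rinsed with 1% acetic acid. Plates scanned, colonies counted and normalized to DMSO control.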

A further experiment relates to NF-κB. Nature of the experiment: NF-κB translocation assay. Format: cell-based, Human. Particulars: A549 cells, TNFα induced.

For the molecule `COc1cc(/C=C/C(=O)C(=Cc2cccc(OC)c2OC)C(=O)/C=C/c2ccc(O)c(OC)c2)ccc1O` [Compound 35, (1E,6E)-4-(2,3-dimethoxybenzylidene)-1,7-bis(4-hydroxy-3-methoxyphenyl)hepta-1,6-diene-3,5-dione], the “block of IκB phosphorylation and degradation (in words)” value (shortened to “block … (in words)”) in the experiment with IKK was “potently block the IκB phosphorylation and degradation in a lower concentration”. The “effect on IKKβ catalyzed incorporation of 32P into GST-IκB (in words)” value (“effect on IKKβ catalyzed incorporation” below) at recombinant IKKβ is “dose-dependent inhibition of IKKβ”.
In the case of “5-hydroxy-1, 7-bis(4-hydroxy-3-methoxyphenyl)hepta-1, 4, 6-trien-3-one [Curcumin, reference compound]”, the “concentration with detectable inhibition of colony forming activity” value with A549 cells was 4 µM. Moreover, the “block … (in words)” value in the experiment with IKK was “block IκB phosphorylation and degradation when high concentrations were used”. In addition, the “effect on IKKβ catalyzed incorporation” value at recombinant IKKβ was “no obvious effect”.
In the case of `COc1ccc(/C=C/C(=O)C(=Cc2ccc(F)cc2)C(=O)/C=C/c2ccc(OC)c(OC)c2)cc1OC` [Compound 21, (1E,6E)-1,7-bis(3,4-dimethoxyphenyl)-4-(4-fluorobenzylidene)hepta-1,6-diene-3,5-dione], the “fold greater potency than curcumin in blocking nuclear localization of NF-κB” value with NF-κB is listed as “more than 10 fold”. Moreover, the “block … (in words)” value with IKK was “potently block the IκB phosphorylation and degradation in a lower concentration”. The “effect on IKKβ catalyzed incorporation” value at recombinant IKKβ was “dose-dependent inhibition of IKKβ”.
For `COc1cc(C=C(C(=O)/C=C/c2ccc(OC)c(OC)c2)C(=O)/C=C/c2ccc(OC)c(OC)c2)ccc1O` [Compound 17, (1E,6E)-1,7-bis(3,4-dimethoxyphenyl)-4-(4-hydroxy-3-methoxybenzylidene)hepta-1,6-diene-3,5-dione], in the experiment with NF-κB, the “fold greater potency than curcumin in blocking nuclear localization of NF-κB” value is “more than 10 fold”. For the same molecule, the “block … (in words)” value in the experiment on IKK was “potently block the IκB phosphorylation and degradation in a lower concentration”. Further, at recombinant IKKβ, the “effect on IKKβ catalyzed incorporation” value is “dose-dependent inhibition of IKKβ”.
